According to the RNAGym collection of RNA variant scans (doi:10.1038/s41586-018-0170-7):

B1: tRNA (parent)
chain: GUUCCGUUGGCGUAAUGGUAACGCGUCUCCCUCCUAAGGAGAAGACUGCGGGUUCGAGUCCCGUACGGAACG

Variants of: B1
Test: yeast fitness, log relative to wild type (ln ratio); higher = fitter; tRNA-Arg(CCU), competitive growth, 37 C, 1 M NaCl
Method in brief: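 Fitness is the natural log of each genotype's generations divided by the wild type's. Generations were derived as OD-scaled log2 output/input frequency from 125 bp paired-end Illumina counts, weighting replicates by inverse variance. Pools of the tRNA-Arg(CCU) variant library, on a HIS3 centromeric plasmid in BY4742 lacking the chromosomal gene, grew ~6.5 generations (~26.5 h) in SC-HIS 1M NaCl at 37 °C after 4 generations in SC-HIS at 30 °C.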

Variant	yeast fitness (ln)
GUUCCUUUGGCGUAAUGGUAACGCGUUUCCCUCCUAAGGAGACGAUUGCGGGUUCGAGUCCCGUACGGAGCG	-0.248
GCUCCUUUGGCGUAAUGGUAACGCGUUUCCCUCCUAAGGAGACGAUUGCGGGUUCGAGUCCCGUAUGGGAUG	-0.465
GCUCCUUUGGCGUAAUGGUAACGCGUCUCCCUCCUAAGGAGACGAUUGCGGGUUCGAGUCCCGUAAGGAUCG	-0.21
GCUCCGUUGGCGUAAUGGUAACGCGUUUCCCUCCUAAGGAGACGAUUGCGGGUUCGAGUCCCGUAAGGAACG	-0.0384
GGUCCUUUGGCGUAAUGGUAACGCGUCUCCCUCCUAAGGAGACGAUUGCGGGUUCGAGUCCCGUAAGGGGCG	-0.242
AGUCCUUUGGCGUAAUGGUAACGCGUUUCCCUCCUAAGGAGACGACUGCGGGUUCGAGUCCCGUAUGGAAUG	-0.518
GUUCCGUUGGCGUAAUGGUAACGCGUCUCCCUCCUAAGGAGAAGAUUGCGGGUUCGAGUCCCGUACGGGACG	-0.00396
GCUCCAUUGGCGUAAUGGUAACGCGUCUCCCUCCUAAGGAGAAGACUGCGGGUUCGAGUCCCGUAUGGAUUG	-0.172
AGUCCUUUGGCGUAAUGGUAACGCGUUUCCCUCCUAAGGAGAAGAUUGCGGGUUCGAGUCCCGUAUGGAGUG	-0.307
ACUCCUUUGGCGUAAUGGUAACGCGUCUCCCUCCUAAGGAGAAGAUUGCGGGUUCGAGUCCCGUACGGAGCG	-0.239
AUUCCUUUGGCGUAAUGGUAACGCGUUUCCCUCCUAAGGAGAAGAUUGCGGGUUCGAGUCCCGUAUGGGAUG	-0.595
AUUCCAUUGGCGUAAUGGUAACGCGUCUCCCUCCUAAGGAGACGACUGCGGGUUCGAGUCCCGUACGGAUCG	-0.221
GUUCCUUUGGCGUAAUGGUAACGCGUUUCCCUCCUAAGGAGAAGACUGCGGGUUCGAGUCCCGUAUGGAAUG	-0.256
AGUCCUUUGGCGUAAUGGUAACGCGUUUCCCUCCUAAGGAGAAGACUGCGGGUUCGAGUCCCGUACGGAAUG	-0.358
AGUCCGUUGGCGUAAUGGUAACGCGUCUCCCUCCUAAGGAGAAGACUGCGGGUUCGAGUCCCGUACGGAUUG	0.00659
GCUCCUUUGGCGUAAUGGUAACGCGUCUCCCUCCUAAGGAGAAGAUUGCGGGUUCGAGUCCCGUAUGGGUCG	-0.0758
GGUCCGUUGGCGUAAUGGUAACGCGUCUCCCUCCUAAGGAGAAGAUUGCGGGUUCGAGUCCCGUAAGGGAUG	-0.191
GUUCCAUUGGCGUAAUGGUAACGCGUUUCCCUCCUAAGGAGACGAUUGCGGGUUCGAGUCCCGUACGGGACG	-0.166
AUUCCUUUGGCGUAAUGGUAACGCGUUUCCCUCCUAAGGAGAAGACUGCGGGUUCGAGUCCCGUACGGAUCG	-0.232

Variant	yeast fitness (ln)
ACUCCGUUGGCGUAAUGGUAACGCGUUUCCCUCCUAAGGAGAAGACUGCGGGUUCGAGUCCCGUAUGGGUUG	-0.54
AGUCCUUUGGCGUAAUGGUAACGCGUCUCCCUCCUAAGGAGAAGAUUGCGGGUUCGAGUCCCGUAAGGGUCG	-0.0992
AGUCCUUUGGCGUAAUGGUAACGCGUUUCCCUCCUAAGGAGACGAUUGCGGGUUCGAGUCCCGUAAGGAAUG	-0.41
AGUCCAUUGGCGUAAUGGUAACGCGUUUCCCUCCUAAGGAGACGAUUGCGGGUUCGAGUCCCGUACGGGGCG	-0.382
GUUCCUUUGGCGUAAUGGUAACGCGUUUCCCUCCUAAGGAGAAGACUGCGGGUUCGAGUCCCGUAAGGAAUG	-0.109
AGUCCUUUGGCGUAAUGGUAACGCGUCUCCCUCCUAAGGAGACGAUUGCGGGUUCGAGUCCCGUAAGGAUCG	-0.303
GCUCCAUUGGCGUAAUGGUAACGCGUUUCCCUCCUAAGGAGAAGAUUGCGGGUUCGAGUCCCGUACGGAACG	-0.0382
GCUCCGUUGGCGUAAUGGUAACGCGUCUCCCUCCUAAGGAGACGACUGCGGGUUCGAGUCCCGUACGGAUCG	-0.0907
AUUCCAUUGGCGUAAUGGUAACGCGUUUCCCUCCUAAGGAGAAGACUGCGGGUUCGAGUCCCGUAAGGAGUG	-0.473
GUUCCUUUGGCGUAAUGGUAACGCGUCUCCCUCCUAAGGAGAAGACUGCGGGUUCGAGUCCCGUAAGGGUCG	-0.291
GUUCCAUUGGCGUAAUGGUAACGCGUUUCCCUCCUAAGGAGACGACUGCGGGUUCGAGUCCCGUAAGGAGUG	-0.325
GUUCCGUUGGCGUAAUGGUAACGCGUCUCCCUCCUAAGGAGAAGACUGCGGGUUCGAGUCCCGUAUGGGACG	-0.168
GGUCCGUUGGCGUAAUGGUAACGCGUUUCCCUCCUAAGGAGAAGAUUGCGGGUUCGAGUCCCGUACGGGGCG	-0.355
AGUCCAUUGGCGUAAUGGUAACGCGUCUCCCUCCUAAGGAGAAGAUUGCGGGUUCGAGUCCCGUACGGAUCG	-0.143
AGUCCGUUGGCGUAAUGGUAACGCGUUUCCCUCCUAAGGAGAAGACUGCGGGUUCGAGUCCCGUAUGGGAUG	-0.395
GUUCCGUUGGCGUAAUGGUAACGCGUUUCCCUCCUAAGGAGACGAUUGCGGGUUCGAGUCCCGUACGGAUCG	-0.0673
GGUCCUUUGGCGUAAUGGUAACGCGUUUCCCUCCUAAGGAGACGACUGCGGGUUCGAGUCCCGUACGGGGUG	-0.35
AUUCCAUUGGCGUAAUGGUAACGCGUCUCCCUCCUAAGGAGACGACUGCGGGUUCGAGUCCCGUACGGGAUG	-0.335
GGUCCAUUGGCGUAAUGGUAACGCGUUUCCCUCCUAAGGAGACGAUUGCGGGUUCGAGUCCCGUAAGGAGUG	-0.19
